Results on 1 compound are retold here after ChEMBL document CHEMBL3826928, “Incorporation of Phosphonate into Benzonaphthyridine Toll-like Receptor 7 Agonists for Adsorption to Aluminum Hydroxide” (J Med Chem, 2016).

Common to all, as to format: ADME, organism-based
Details in all cases: in vivo; call rule not given here

The test system of data set [1] is Muscle tissue. Briefly: Drug level in Balb/c mouse muscle at 100 ug, im measured at 24 hrs post dose using alum bound compound formulation. The method, boiled down:
(§1)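 Female BALB/c mice (6−8 weeks, 3 per group) given 100 μg intramuscularly, with or without alum, 50 μL in each hind leg. Serum from retro-orbital bleeds at time points; protein precipitation, reverse-phase LC and ESI+ MRM mass spectrometry. Injected muscle drug level measured at 24 h.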

The subject of data set [2] is Muscle tissue. Briefly: Drug level in Balb/c mouse muscle at 100 ug, im measured at 24 hrs post dose. The procedure, abridged: as §1
Data set [3] relates to Serum. Nature of the data set: Drug level in Balb/c mouse serum at 100 ug, im measured up to 24 hrs post dose using alum bound compound formulation. The procedure, abridged: as §1

In the case of `Cc1ccc2c(c1)nc(N)c1ncc(CCc3ccc(OCCOCCOCCC(F)(F)P(=O)(O)O)cc3C)cc12`, the Drug uptake result in data set [1] was “Active”; in data set [2] it was “Not Active”; in data set [3], “Not Active”.
